Data from publication PMC5388420 (Nucleic Acids Research, 2016).
Like-named read-outs stand apart in the source and are kept apart here.

How the values were obtained:
[1] = MANT-ATP binding by stopped flow fluorescence spectroscopy; conditions: for Kd: read-out: MANT-ATP binding Kd (calc., koff/kon)
5΄ppp10L RNA hairpin = test: NADH coupled ATPase activity assay; assay type: biochemical; conditions: for K M,RNA / k cat: steady state ATPase activity; for K M,RNA: 5΄ppp10L
Method in brief: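 Coupled NADH assay: 10 nM RIG-I in 25 mM MOPS pH 7.4, 150 mM NaCl, 5 mM DTT with 1 mM NADH, 100 U/ml lactate dehydrogenase, 500 U/ml pyruvate kinase and 2.5 mM PEP. The hairpin was added as a 12-point series (~0.5–500 nM, diluted in MES pH 6.0/EDTA) and incubated ≥2 h at RT. Reactions were started with 5 mM ATP/5 mM MgCl2, and NADH absorbance loss was followed for 10 min. Mean velocities were plotted against RNA concentration.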

[2] = test system: IFN-β/FireflyLuc reporter in HEK 293T cells; test: IFN-β induction dual luciferase assay; assay type: cell-based; conditions: for Maximum IFN-β Production, 5΄OH10L: HEK 293T cells challenged with 5΄OH10L; for Maximum IFN-β Production, 5΄ppp10L: HEK 293T cells challenged with 5΄ppp10L; for Maximum IFN-β Production, PIC: HEK 293T cells challenged with poly(I:C); for Maximum IFN-β Production, Mock: HEK 293T cells, mock challenge (no exogenous RNA)
5΄ppp10L hairpin RNA [3] = conditions: presence of either ATPγS or ADP; ref [22]; cited from earlier work
[4] = biological target: FAM-labeled 10 base pair RNA hairpin (OH10L); test: Equilibrium fluorescent RNA binding assay; conditions: read-out: Equilibrium RNA binding Kd, OH10L
Method in brief: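 Recombinant hRIG-I was expressed from pET-SUMO in E. coli Rosetta II (DE3) and purified by nickel, heparin and Superdex 200 chromatography. 6-FAM was attached via the amino-modified UUCG tetraloop, with 2 nM hairpin final. Buffer: 25 mM MOPS pH 7.4, 150 mM NaCl, 5 mM DTT, 0.01% Triton X-100. Protein was titrated over 12 points (1.5–1500 nM) and equilibrated 2 h at RT. Polarization was read at ex 485/em 528 (G = 0.87), 2 wells × 3 reads, and fit one-site total binding. Three experiments gave mean and SD.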

5΄ppp10L hairpin RNA [5] = test: RNA dissociation rate constant measurements; assay type: binding
Method in brief: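 RIG-I was pre-incubated equimolar with Cy3-labeled hairpin for 2–6 h at RT, then rapidly mixed with 100-fold excess unlabeled hairpin trap (2000 points). Nucleotide (3 mM ATPγS or ADP) plus MgCl2 was included with the trap. Excitation was 515 nm with emission ≥570 nm. 4–6 averaged traces were fit double-exponential for amplitudes and k1/k2.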

[6] = from 5΄ppp10L, nucleotide: ADP (3 mM)
[7] = from 5΄ppp10L, nucleotide: ATPγS (3 mM)
[8] = from 5΄ppp10L, nucleotide: None

Row | Molecule | Kd ([1]; protein bound to OH10L) | K M,RNA (5΄ppp10L RNA hairpin) | k cat (5΄ppp10L RNA hairpin; stimulated by 5΄ppp10L) | Maximum IFN-β Production, 5΄OH10L [2] | Maximum IFN-β Production, 5΄ppp10L [2] | Maximum IFN-β Production, PIC [2] | Maximum IFN-β Production, Mock [2] | Kd [4] | Kd ([1]; protein bound to 5΄ppp10L) | Amplitude of k 1 (5΄ppp10L hairpin RNA [5]; [7]) | Amplitude of k 2 (5΄ppp10L hairpin RNA [5]; [7]) | k 1 (RNA dissociation rate constant) (5΄ppp10L hairpin RNA [5]; [7]) | k 2 (RNA dissociation rate constant) (5΄ppp10L hairpin RNA [5]; [7]) | Amplitude of k 1 (5΄ppp10L hairpin RNA [5]; [8]) | Amplitude of k 2 (5΄ppp10L hairpin RNA [5]; [8]) | k 1 (RNA dissociation rate constant) (5΄ppp10L hairpin RNA [5]; [8]) | k 2 (RNA dissociation rate constant) (5΄ppp10L hairpin RNA [5]; [8]) | other results
1 | WT RIG-I: Wild-type human RIG-I (hRIG-I), innate immune receptor and RNA-stimulated ATPase, recombinant or expressed from pUNO-hRIG-I (protein, UniProt O95786 1-925, looked up) Antiviral innate immune …: MTTEQRRSLQAFQDYIRKTLDPTYILSYMAPWFREEEVQYIQAEKNNKGPMEAATLFLKFLLELQEEGWFRGFLDALDHAGYSGLYEAIESWDFKKIEKLEEYRLLLKRLQPEFKTRIIPTDIISDLSECLINQECEEILQICSTKGMMAGAEKLVECLLRSDKENWPKTLKLALEKERNKFSELWIVEKGIKDVETEDLEDKMETSDIQIFYQEDPECQNLSENSCPPSEVSDTNLYSPFKPRNYQLELALPAMKGKNTIICAPTGCGKTFVSLLICEHHLKKFPQGQKGKVVFFANQIPVYEQQKSVFSKYFERHGYRVTGISGATAENVPVEQIVENNDIIILTPQILVNNLKKGTIPSLSIFTLMIFDECHNTSKQHPYNMIMFNYLDQKLGGSSGPLPQVIGLTASVGVGDAKNTDEALDYICKLCASLDASVIATVKHNLEELEQVVYKPQKFFRKVESRISDKFKYIIAQLMRDTESLAKRICKDLENLSQIQNREFGTQKYEQWIVTVQKACMVFQMPDKDEESRICKALFLYTSHLRKYNDALIISEHARMKDALDYLKDFFSNVRAAGFDEIEQDLTQRFEEKLQELESVSRDPSNENPKLEDLCFILQEEYHLNPETITILFVKTRALVDALKNWIEGNPKLSFLKPGILTGRGKTNQNTGMTLPAQKCILDAFKASGDHNILIATSVADEGIDIAQCNLVILYEYVGNVIKMIQTRGRGRARGSKCFLLTSNAGVIEKEQINMYKEKMMNDSILRLQTWDEAVFREKILHIQTHEKFIRDSQEKPKPVPDKENKKLLCRKCKALACYTADVRVIEECHYTVLGDAFKECFVSRPHPKPKQFSSFEKRAKIFCARQNCSHDWGIHVKYKTFEIPVIKIESFVVEDIATGVQTLYSKWKDFHFEKIPFDPAEMSK | 136 ± 6 µM | 10.0 ± 1.0 nM | 18.2 ± 0.3 ATP/RIG-I•s | 3.8 ± 0.3 Firefly Luc/Renilla Luc | 20.1 ± 1.7 Firefly Luc/Renilla Luc | 59.2 ± 15 Firefly Luc/Renilla Luc | 0.99 ± 0.4 Firefly Luc/Renilla Luc | 17 ± 1 nM | – | – | – | – | – | – | – | – | – | kcat (RNA-stimulated ATPase activity) (5΄ppp10L RNA hairpin; stimulated by 5΄ppp10L): 18.2 s⁻¹; increase in the rate of dissociation from 5΄ppp10L (5΄ppp10L hairpin RNA [3]): 5 fold
2 | S411A: RIG-I variant with mutation S411A within conserved helicase Motif III; constitutively signaling (protein, UniProt O95786 1-925, looked up, variant S411A) Antiviral innate immune …: MTTEQRRSLQAFQDYIRKTLDPTYILSYMAPWFREEEVQYIQAEKNNKGPMEAATLFLKFLLELQEEGWFRGFLDALDHAGYSGLYEAIESWDFKKIEKLEEYRLLLKRLQPEFKTRIIPTDIISDLSECLINQECEEILQICSTKGMMAGAEKLVECLLRSDKENWPKTLKLALEKERNKFSELWIVEKGIKDVETEDLEDKMETSDIQIFYQEDPECQNLSENSCPPSEVSDTNLYSPFKPRNYQLELALPAMKGKNTIICAPTGCGKTFVSLLICEHHLKKFPQGQKGKVVFFANQIPVYEQQKSVFSKYFERHGYRVTGISGATAENVPVEQIVENNDIIILTPQILVNNLKKGTIPSLSIFTLMIFDECHNTSKQHPYNMIMFNYLDQKLGGSSGPLPQVIGLTAAVGVGDAKNTDEALDYICKLCASLDASVIATVKHNLEELEQVVYKPQKFFRKVESRISDKFKYIIAQLMRDTESLAKRICKDLENLSQIQNREFGTQKYEQWIVTVQKACMVFQMPDKDEESRICKALFLYTSHLRKYNDALIISEHARMKDALDYLKDFFSNVRAAGFDEIEQDLTQRFEEKLQELESVSRDPSNENPKLEDLCFILQEEYHLNPETITILFVKTRALVDALKNWIEGNPKLSFLKPGILTGRGKTNQNTGMTLPAQKCILDAFKASGDHNILIATSVADEGIDIAQCNLVILYEYVGNVIKMIQTRGRGRARGSKCFLLTSNAGVIEKEQINMYKEKMMNDSILRLQTWDEAVFREKILHIQTHEKFIRDSQEKPKPVPDKENKKLLCRKCKALACYTADVRVIEECHYTVLGDAFKECFVSRPHPKPKQFSSFEKRAKIFCARQNCSHDWGIHVKYKTFEIPVIKIESFVVEDIATGVQTLYSKWKDFHFEKIPFDPAEMSK | 75 ± 5 µM | 5.0 ± 1 nM | 5.1 ± 0.4 ATP/RIG-I•s | 19.5 ± 3.8 Firefly Luc/Renilla Luc | 56.6 ± 10.8 Firefly Luc/Renilla Luc | 209.8 ± 17 Firefly Luc/Renilla Luc | 3.5 ± 0.5 Firefly Luc/Renilla Luc | 23 ± 1.8 nM | 82 ± 6 µM | 42% | 58% | 68 ± 0.9 × 10^−3 s^−1 | 2 ± 0.04 × 10^−3 s^−1 | 52% | 48% | 45 ± 0.2 × 10^−3 s^−1 | 4 ± 0.1 × 10^−3 s^−1 | greater affinity for MANT-ATP relative to WT ([1]; protein bound to OH10L): 2 fold; Amplitude of k 1 (5΄ppp10L hairpin RNA [5]; [6]): 62%; Amplitude of k 2 (5΄ppp10L hairpin RNA [5]; [6]): 38%; k 1 (RNA dissociation rate constant) (5΄ppp10L hairpin RNA [5]; [6]): 70 ± 0.9 × 10^−3 s^−1; k 2 (RNA dissociation rate constant) (5΄ppp10L hairpin RNA [5]; [6]): 6 ± 0.1 × 10^−3 s^−1; effect of nucleotide on the rate of dissociation from 5΄ppp10L (5΄ppp10L hairpin RNA [5]; saturating nucleotide (ATPγS, ADP)): did not significantly change
3 | S411L: RIG-I Motif III variant, serine 411 mutated to leucine, annotated in tumor samples (protein, UniProt O95786 1-925, looked up, variant S411L) Antiviral innate immune …: MTTEQRRSLQAFQDYIRKTLDPTYILSYMAPWFREEEVQYIQAEKNNKGPMEAATLFLKFLLELQEEGWFRGFLDALDHAGYSGLYEAIESWDFKKIEKLEEYRLLLKRLQPEFKTRIIPTDIISDLSECLINQECEEILQICSTKGMMAGAEKLVECLLRSDKENWPKTLKLALEKERNKFSELWIVEKGIKDVETEDLEDKMETSDIQIFYQEDPECQNLSENSCPPSEVSDTNLYSPFKPRNYQLELALPAMKGKNTIICAPTGCGKTFVSLLICEHHLKKFPQGQKGKVVFFANQIPVYEQQKSVFSKYFERHGYRVTGISGATAENVPVEQIVENNDIIILTPQILVNNLKKGTIPSLSIFTLMIFDECHNTSKQHPYNMIMFNYLDQKLGGSSGPLPQVIGLTALVGVGDAKNTDEALDYICKLCASLDASVIATVKHNLEELEQVVYKPQKFFRKVESRISDKFKYIIAQLMRDTESLAKRICKDLENLSQIQNREFGTQKYEQWIVTVQKACMVFQMPDKDEESRICKALFLYTSHLRKYNDALIISEHARMKDALDYLKDFFSNVRAAGFDEIEQDLTQRFEEKLQELESVSRDPSNENPKLEDLCFILQEEYHLNPETITILFVKTRALVDALKNWIEGNPKLSFLKPGILTGRGKTNQNTGMTLPAQKCILDAFKASGDHNILIATSVADEGIDIAQCNLVILYEYVGNVIKMIQTRGRGRARGSKCFLLTSNAGVIEKEQINMYKEKMMNDSILRLQTWDEAVFREKILHIQTHEKFIRDSQEKPKPVPDKENKKLLCRKCKALACYTADVRVIEECHYTVLGDAFKECFVSRPHPKPKQFSSFEKRAKIFCARQNCSHDWGIHVKYKTFEIPVIKIESFVVEDIATGVQTLYSKWKDFHFEKIPFDPAEMSK | – | Inactive | Inactive | – | 7.8 ± 1.5 Firefly Luc/Renilla Luc | 1.8 ± 0.4 Firefly Luc/Renilla Luc | 0.2 ± 0.01 Firefly Luc/Renilla Luc | 41 ± 1.8 nM | 110 ± 8 µM | 81% | 19% | 210 ± 1 × 10^−3 s^−1 | 10 ± 0.1 × 10^−3 s^−1 | 52% | 48% | 27 ± 0.2 × 10^−3 s^−1 | 2 ± 0.04 × 10^−3 s^−1 | loss in IFN-β activation relative to WT ([2]; HEK 293T cells challenged by 5΄ppp10L): 3 fold; loss in IFN-β activation relative to WT ([2]; HEK 293T cells challenged by poly I:C): 31 fold; stimulation of koff^RNA by ATPγS (5΄ppp10L hairpin RNA [5]; from 5΄ppp10L): 7.8 fold
